The subject of assay [1] is HeLa. In words: Antiproliferative activity against human HeLa cells at 20 uM after 48 hrs incubation by Alamar Blue assay. Format: functional, cell-based. Put shortly: (§1)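 HeLa cells plated at 3 x 10^3 cells/well, treated 48 h at a single concentration (20 or 30 µM as per line); viability by Alamar Blue added for 3 h at 37 °C, 5% CO2, fluorescence at 530 nm ex/590 nm em; percent inhibition of proliferation.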
A general note: Resazurin is reduced to fluorescent resorufin, in cell work by metabolically active cells.

Assay [2] relates to HeLa. The experiment in a line: Antiproliferative activity against human HeLa cells at 30 uM after 48 hrs incubation by Alamar Blue assay. Type of assay: functional, cell-based. Put shortly:
as §1

Assay [3] addresses T1, Dual specificity protein phosphatase 3 (Homo sapiens, UniProt P51452). To be noted: 100 uM.
Target sequence in this assay (P51452 whole entry, looked up): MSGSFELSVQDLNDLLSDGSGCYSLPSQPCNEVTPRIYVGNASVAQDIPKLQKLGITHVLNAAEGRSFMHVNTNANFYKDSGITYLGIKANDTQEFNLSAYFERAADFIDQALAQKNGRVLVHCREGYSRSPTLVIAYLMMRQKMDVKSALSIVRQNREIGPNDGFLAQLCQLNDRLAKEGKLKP
Assay [4] deals with T1, Dual specificity protein phosphatase 3. The experiment in a line: Inhibition of Vaccinia H1-related phosphatase (unknown origin) by fluorescence emission assay. Put shortly:
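Purified VHR (22 ng) preincubated with or without compound 30 min at 37 °C in 50 mM succinate, 1 mM EDTA, 150 mM NaCl, 1 mM DTT, pH 6.0, 0.001% NP-40; reaction begun with 10 µM O-methylfluorescein phosphate, 10 min at 37 °C; product fluorescence at 485 nm ex/530 nm em; IC50 from sigmoid dose-response curve.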
Target sequence in this assay (P51452 whole entry): as the sequence (P51452 whole entry, looked up) above

The target is the same in assay [5]. In words: Inhibition of Vaccinia H1-related phosphatase (unknown origin) by fluorescence emission assay in presence of 0.001% NP-40.
Target sequence in this assay (P51452 whole entry): as the sequence (P51452 whole entry, looked up) above
Assay [6] concerns HeLa. The experiment in a line: Antiproliferative activity against human HeLa cells after 48 hrs incubation by Alamar Blue assay. Format: functional, cell-based. The essentials:
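HeLa cells seeded at 3 x 10^3 cells/well, exposed to compounds for 48 h; Alamar Blue then added and incubated 3 h at 37 °C, 5% CO2; fluorescence read at 530 nm excitation/590 nm emission. IC50 taken from sigmoid dose-response curve.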

From ChEMBL document CHEMBL3259639, “RE12 derivatives displaying Vaccinia H1-related phosphatase (VHR) inhibition in the presence of detergent and their anti-proliferative activity against HeLa cells” (Bioorg Med Chem, 2014) come the findings set out here.

Calls of active or inactive are those of the source. The calls are words filed in the database; no cut-off is given here.

Consider `Cc1cccc(CN/C(CCCCc2ccccc2OCc2ccc([N+](=O)[O-])cc2)=C2\C(=O)OC(CO)C2=O)c1` (stereo unspecified), for which the inhibition result in the assay with HeLa [1] and in the assay on HeLa [2] was “Active” each time.
Consider `Cc1cccc(CN/C(CCCCc2ccccc2OCc2cccc(Cl)c2)=C2\C(=O)OC(CO)C2=O)c1` (stereo unspecified), for which the inhibition entry in the assay on HeLa [1] and in the assay with HeLa [2] was “Active” throughout.
On to `Cc1cccc(CN/C(CCCCc2cccc(OCc3ccc(Cl)cc3)c2)=C2\C(=O)OC(CO)C2=O)c1` (stereo unspecified), for which the inhibition entry in the assay on HeLa [1] and with HeLa [2] was “Active” each time.
Regarding `Cc1cccc(CN/C(CCCCc2cccc(OCc3ccccc3Cl)c2)=C2\C(=O)OC(CO)C2=O)c1` (stereo unspecified), the inhibition entry in the assay with HeLa [1] and in the assay on HeLa [2] was “Active” throughout.
What is called IC50 is the concentration needed to halve the response being measured. Consider `CCCCCCCCCCCCCCC/C(NCc1cccc(C)c1)=C1/C(=O)OC(CO)C1=O` (stereo unspecified), for which the inhibition result in the assay on HeLa [1] and in the assay with HeLa [2] was “Active” in each case. Moreover, the inhibition result in assay [3] is “inactive”. The IC50 in assay [4] was 1.6 µM; in assay [5], over 100 µM.
For the compound `Cc1cccc(CN/C(CCCCc2ccccc2OCc2ccc(Cl)cc2)=C2\C(=O)OC(CO)C2=O)c1` (stereo unspecified), the inhibition entry in the assay on HeLa [1] and with HeLa [2] was “Active” throughout.
With `Cc1cccc(CN/C(CCCCc2ccccc2OCc2ccccc2)=C2\C(=O)OC(CO)C2=O)c1` (stereo unspecified), the inhibition entry in the assay on HeLa [1] and in the assay with HeLa [2] was “Active” each time.
As for `Cc1cccc(CN/C(CCCCc2cccc(OCc3cccc(Cl)c3)c2)=C2\C(=O)OC(CO)C2=O)c1` (stereo unspecified), the inhibition entry with HeLa [1] and with HeLa [2] was “Active” throughout.
For `Cc1cccc(CN/C(CCCCc2ccccc2OCc2ccccc2Cl)=C2\C(=O)OC(CO)C2=O)c1` (stereo unspecified), the inhibition entry in the assay with HeLa [1] and in the assay with HeLa [2] was “Active” each time.
For `Cc1cccc(CN/C(CCCCc2ccc(OCc3ccc(Cl)cc3)cc2)=C2\C(=O)OC(CO)C2=O)c1` (stereo unspecified), the inhibition entry in the assay on HeLa [2] was “Active”.
Consider `Cc1cccc(CN/C(CCCCc2ccc(OCc3cccc(Cl)c3)cc2)=C2\C(=O)OC(CO)C2=O)c1` (stereo unspecified), for which the midpoint of inhibition with HeLa [6], the IC50, lay at 7.8 µM.
With `Cc1cccc(CN/C(CCCCc2ccccc2OCc2ccc(C(F)(F)F)cc2)=C2\C(=O)OC(CO)C2=O)c1` (stereo unspecified), the inhibition result with HeLa [1] and in the assay with HeLa [2] was “Active” throughout.
Turning to `Cc1cccc(CN/C(CCCCc2ccc(OCc3ccccc3Cl)cc2)=C2\C(=O)OC(CO)C2=O)c1` (stereo unspecified), half-maximal inhibition with HeLa [6] (IC50) was put at 10.6 µM.
